The results in this text go back to article PMC11374989 (Asian Journal of Pharmaceutical Sciences, 2024).

The MIC is the lowest concentration found to suppress growth. Higher therefore signals a need for much substance. Broadly, the logP is a log measure of how a compound divides between an organic and an aqueous phase. A higher logP goes with a more lipophilic compound.

One data set has as its system NF-κB (p65). Nature of the data set: Immunohistochemical observation of skin. It counts as in vivo, BALB/c-nu mice. The settings on record: after 7 d topical hydrogel, vs control group, n = 3. In short, it runs like this: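 P. acnes-infected nude mice were treated topically with 1 mg/ml hydrogel. Skin was collected at the end of treatment and paraffin sections were immunostained with mouse anti-NF-κB p65 antibody (1:400). Staining was quantified as average optical density (AOD) per group by image analysis.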

For a further data set, the system named is Sep. Nature of the data set: Minimum inhibition concentration. It counts as cell-based, Staphylococcus epidermidis. The note with it: Sep. (GDMCC 1.143), 1.5 × 10^6 CFU/ml, 48 h. In short, it runs like this: (§1)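 The parent compound was dissolved in DMSO/saline (1:9) and NPs were diluted in water. Samples were serially diluted (1:1 to 1:256, v/v) in LB or RCM broth and incubated 48 h with bacteria. Growth was scored visually. P. acnes (GDMCC 1.243) was grown on RCM at 37 °C anaerobically; S. aureus (GDMCC 1.1220) and S. epidermidis (GDMCC 1.143) were grown on NA at 37 °C.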

Data set [1] relates to P. acnes. Nature of the data set: Minimum inhibition concentration. It counts as cell-based, Propionibacterium acnes. The settings on record: P. acnes (GDMCC 1.243), anaerobic, 1.5 × 10^6 CFU/ml, 48 h. The procedure, abridged:
as §1

The test system of another data set is Sau. Nature of the data set: Minimum inhibition concentration. It counts as cell-based, Staphylococcus aureus. The settings on record: Sau. (GDMCC 1.1220), 1.5 × 10^6 CFU/ml, 48 h. In short, it runs like this: as §1
The nature of data set [2]: Oil-water distribution coefficient. It counts as physicochemical. The settings on record: n-octanol/water, logP Average, 25 °C, n = 3.
The subject of data set [3] is P. acnes. Nature of the data set: In vivo antibacterial efficiency. Also on record: species or system BALB/c-nu mice. The note with it: after 7 d of treatment, vs control, n = 3. In short, it runs like this: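 Six-week-old male BALB/c-nu mice were acclimatized for 3 d. They received daily intradermal dorsal injections of P. acnes at 1.5 x 10^8 CFU/ml, 0.05 ml/10 g. Test compound in 1 mg/ml Carbopol 940 hydrogel was applied topically at 0.05 g/10 g; controls were untreated. At the end, 8 mm punch biopsies were homogenized in 2 ml PBS and diluted 10 times. A 0.1 ml aliquot was plated on RCM and grown anaerobically at 37 °C for 48 h. Colonies were counted and expressed as treated vs control (%).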

Data set [4] relates to P. acnes-induced skin inflammation. Nature of the data set: P. acnes infection. It counts as in vivo, BALB/c-nu mice. The procedure, abridged:
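Six-week-old male BALB/c-nu mice were acclimatized 3 d. They received P. acnes (1.5 × 10^8 CFU/ml) daily by intradermal injection into dorsal skin at 0.05 ml/10 g; the blank group was not injected. Test compound in 1 mg/ml Carbopol 940 hydrogel was applied topically to the inflamed area at 0.05 g/10 g; controls were left untreated. Swelling length and width were measured by caliper, with volume V = a×b²/2.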

Another data set relates to TNF-α. In words: Anti-inflammatory activity, ELISA, LPS-treated HaCaT cells. It counts as cell-based. The settings on record: 5 µmol/l for 12 h, then 1 µg/ml LPS 24 h, vs LPS, n = 3. In short, it runs like this: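 HaCaT cells were grown in DMEM with 10% FBS and 1% penicillin at 37 °C and 5% CO2. They were seeded in 6-well plates and precultured to 80% confluence. Test compound was given for 12 h, then 1 µg/ml LPS for 24 h. Medium-only (36 h) and LPS-only groups served as controls. TNF-α in the supernatant was measured by ELISA; n = 3.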

A further data set relates to IL-8 mRNA. Nature of the data set: RT-PCR of inflammatory factors, LPS-treated HaCaT cells. The note with it: 5 µmol/l for 12 h, then 1 µg/ml LPS 24 h, n = 3. It counts as cell-based.
Data set [5] in a line: Visualization of skin penetration by CLSM. It counts as in vitro ADME, BALB/c-nu nude mice. The settings on record: 6 h treatment. In short, it runs like this:
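Dorsal skin was excised from six-week-old male BALB/c-nu nude mice and cleared of subcutaneous tissue. It was exposed to C6-loaded nanoparticles of the test compound, since the compound itself fluoresces weakly. Skin was processed as in the HPLC retention study, then imaged by confocal microscopy. Mean skin fluorescence intensity was calculated per group.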

Each structure is given as a SMILES string. Values after ≈ are worked out from the molar mass of the structure shown.

As to `C[C@H]1COC2=C1C(=O)C(=O)c1c2ccc2c1CCCC2(C)C` [CTS, Cryptotanshinone], the “NF-κB p65 expression in skin (AOD)” value in the data set on NF-κB (p65) was “slight reduction in NF-κB p65 expression”. For the same compound, the minimum inhibitory concentration (MIC) against Sep. was 125 µM (≈ 37 µg/mL); with P. acnes [1], 250 µM (≈ 74.1 µg/mL); with Sau. it was 125 µM (≈ 37 µg/mL). The logP at 24 h in [2] stood at 4.49. In the data set with P. acnes [3], the “Quantity of P. acnes in the skin” value is listed as “significantly reduced the quantity of P. acnes in the skin”. In data set [4] (7-d treatment period, topical 1 mg/ml hydrogel), the “Body weight and skin tolerance” value was “no significant weight loss or skin dryness and erythema”. In addition, the “Reduction in swelling volume” value in data set [4] (Day 7 of treatment, topical 1 mg/ml hydrogel (Carbopol 940), 0.05 g/10 g, n = 6) was 64.9%. In addition, the “Histomorphological observation (HE staining) of skin” value in data set [4] (after 7 d topical 1 mg/ml hydrogel) was “reduction in skin thickness, accompanied by a decrease in keratinization”. Further, the “TNF-α expression level in supernatant” value with TNF-α was “although reduced, did not reach statistical significance”.
For `CC(C)(C)c1ccc(S(=O)(=O)/C=C/C#N)cc1` [BAY11-7085], the “IL-8 mRNA expression” value in the data set on IL-8 mRNA is “restored to normal baseline levels”. Besides, in the data set on TNF-α, the “TNF-α expression level in supernatant” value is recorded as “substantially suppressed TNF-α expression”.
Regarding `CCN(CC)c1ccc2cc(-c3nc4ccccc4s3)c(=O)oc2c1` [C6, coumarin-6], the “Penetration of C6 into the skin (CLSM)” value in data set [5] is given as “solely observable in the skin's stratum corneum”.
